ChEMBL document CHEMBL1152370, “N-(4-Fluorobenzyl)-3-hydroxy-9,9-dimethyl-4-oxo-6,7,8,9-tetrahydro-4H-pyrazino[1,2-a]pyrimidine-2-carboxamides a novel class of potent HIV-1 integrase inhibitors” (Bioorg Med Chem Lett, 2009)
pIC50: −log10 of the molar value.

What was measured:
[1] = system: Human immunodeficiency virus 1; assay: Antiviral activity against HIV1 3B infected in human MT4 cells assessed as inhibition of viral spread in presence of 10% heat inactivated fetal bovine serum; assay type: functional; conditions: Human immunodeficiency virus 1, 3B, read-out: CIC95
Outline: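 Spread assay of HIV-1 IIIB infection in MT-4 human T-lymphoid cell culture with 10% heat-inactivated fetal bovine serum. The value is the 95% inhibitory concentration (CIC95) for blocking the spread of infection. SD was always ±10% of the value.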

[2] = target: Human immunodeficiency virus type 1 integrase (Human immunodeficiency virus 1, UniProt Q7ZJM1); assay: Inhibition of HIV1 recombinant integrase strand transfer activity treated after enzyme assembly and washing
[3] = system: Human immunodeficiency virus 1; assay: Antiviral activity against HIV1 3B infected in human MT4 cells assessed as inhibition of viral spread in presence of 50% normal human serum; assay type: functional; conditions: Human immunodeficiency virus 1, 3B, read-out: CIC95
Outline: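 Spread assay of HIV-1 IIIB infection in MT-4 human T-lymphoid cell culture with 50% normal human serum. The value is the CIC95, the 95% inhibitory concentration for blocking the spread of infection. SD was always ±10% of the value.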

[4] = Plasma clearance in rat; assay type: ADME, organism-based
[5] = Bioavailability in rat; assay type: ADME, organism-based; conditions: in vivo

Chain of Human immunodeficiency virus type 1 integrase (Q7ZJM1 whole entry): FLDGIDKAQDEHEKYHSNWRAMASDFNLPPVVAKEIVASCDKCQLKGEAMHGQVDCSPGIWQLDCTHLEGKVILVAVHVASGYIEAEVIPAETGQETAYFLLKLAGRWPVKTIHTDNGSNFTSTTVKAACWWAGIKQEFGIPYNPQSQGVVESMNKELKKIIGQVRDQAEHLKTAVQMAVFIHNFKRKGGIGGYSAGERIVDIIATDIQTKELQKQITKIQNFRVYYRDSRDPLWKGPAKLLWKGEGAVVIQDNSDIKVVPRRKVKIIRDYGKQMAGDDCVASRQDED

| pIC50 [2] | clearance [4] [L/h/kg] | bioavailability [5] [%] | Structure (SMILES) | IC95 [1] [µM] | IC95 [3] [µM] |
| --- | --- | --- | --- | --- | --- |
| 8.70 |  |  | CC1(C)c2nc(C(=O)NCc3ccc(F)cc3)c(O)c(=O)n2CCN1Cc1nnn[nH]1 | 0.5 | 1 |
| 8.22 |  |  | Cn1nnc(CN2CCn3c(nc(C(=O)NCc4ccc(F)cc4)c(O)c3=O)C2(C)C)n1 | 0.007 | 0.031 |
| 8.52 |  |  | CC1(C)c2nc(C(=O)NCc3ccc(F)cc3)c(O)c(=O)n2CCN1CCN1CCOCC1 | 0.5 | 1 |
| 7.82 |  |  | CCNC(=O)N1CCn2c(nc(C(=O)NCc3ccc(F)cc3)c(O)c2=O)C1(C)C | 0.5 |  |
| 7.80 |  |  | CC1(C)NCCn2c1nc(C(=O)NCc1ccc(F)cc1)c(O)c2=O | 0.125 | 0.166 |
| 7.60 |  |  | Cn1cnc(CN2CCn3c(nc(C(=O)NCc4ccc(F)cc4)c(O)c3=O)C2(C)C)n1 | 0.031 | 0.062 |
| 8.22 |  |  | Cc1nc(CN2CCn3c(nc(C(=O)NCc4ccc(F)cc4)c(O)c3=O)C2(C)C)no1 | 0.015 | 0.062 |
| 8.30 |  |  | Cn1nnnc1CN1CCn2c(nc(C(=O)NCc3ccc(F)cc3)c(O)c2=O)C1(C)C | 0.015 | 0.062 |
| 8.10 |  |  | CN(C)S(=O)(=O)N1CCn2c(nc(C(=O)NCc3ccc(F)cc3)c(O)c2=O)C1(C)C | 1 |  |
| 7.92 |  |  | CC1(C)c2nc(C(=O)NCc3ccc(F)cc3)c(O)c(=O)n2CCN1CCc1ccccn1 | 0.25 | 1 |
| 7.12 |  |  | CCN(CC)CCN1CCn2c(nc(C(=O)NCc3ccc(F)cc3)c(O)c2=O)C1(C)C | 0.625 | 0.625 |
| 7.68 |  |  | CNC(=O)CN1CCn2c(nc(C(=O)NCc3ccc(F)cc3)c(O)c2=O)C1(C)C | 0.062 | 0.125 |
| 8.10 |  |  | CN(C)C(=O)CN1CCn2c(nc(C(=O)NCc3ccc(F)cc3)c(O)c2=O)C1(C)C | 0.062 | 0.125 |
| 8.30 |  |  | CC1(C)NC(=O)Cn2c1nc(C(=O)NCc1ccc(F)cc1)c(O)c2=O | > 1 | > 1 |
| 7.21 |  |  | Cc1cc(CN2CCn3c(nc(C(=O)NCc4ccc(F)cc4)c(O)c3=O)C2(C)C)on1 | 0.031 | 0.125 |
| 7.89 |  |  | Cc1noc(CN2CCn3c(nc(C(=O)NCc4ccc(F)cc4)c(O)c3=O)C2(C)C)n1 | 0.015 | 0.062 |
| 8.05 |  |  | CC1(C)c2nc(C(=O)NCc3ccc(F)cc3)c(O)c(=O)n2CCN1Cc1ccccn1 | 0.031 | 0.125 |
| 8.05 |  |  | Cn1ccc(CN2CCn3c(nc(C(=O)NCc4ccc(F)cc4)c(O)c3=O)C2(C)C)n1 | 0.031 | 0.125 |
| 7.68 |  |  | CC1(C)c2nc(C(=O)NCc3ccc(F)cc3)c(O)c(=O)n2CCN1Cc1nnco1 | 0.015 | 0.062 |
| 8.30 |  |  | Cc1nnc(CN2CCn3c(nc(C(=O)NCc4ccc(F)cc4)c(O)c3=O)C2(C)C)o1 | 0.007 | 0.062 |
| 8.00 |  |  | CC1(C)c2nc(C(=O)NCc3ccc(F)cc3)c(O)c(=O)n2CCN1S(C)(=O)=O | 1 |  |
| 7.52 |  |  | CN1Cn2c(nc(C(=O)NCc3ccc(F)cc3)c(O)c2=O)C1(C)C | 0.5 | 1 |
| 8.70 |  |  | Cn1cc(CN2CCn3c(nc(C(=O)NCc4ccc(F)cc4)c(O)c3=O)C2(C)C)nn1 | 0.031 | 0.062 |
| 8.15 |  |  | CC1(C)c2nc(C(=O)NCc3ccc(F)cc3)c(O)c(=O)n2CCN1CC(=O)N1CCCC1 | 0.031 | 0.25 |

| pIC50 [2] | clearance [4] [L/h/kg] | bioavailability [5] [%] | Structure (SMILES) | IC95 [1] [µM] | IC95 [3] [µM] |
| --- | --- | --- | --- | --- | --- |
| 8.15 |  |  | CC1(C)c2nc(C(=O)NCc3ccc(F)cc3)c(O)c(=O)n2CCN1Cc1cn[nH]c1 | 0.062 | 1 |
| 8.30 |  |  | CC(=O)N1CCn2c(nc(C(=O)NCc3ccc(F)cc3)c(O)c2=O)C1(C)C | 1 |  |
| 8.40 |  |  | CC1(C)c2nc(C(=O)NCc3ccc(F)cc3)c(O)c(=O)n2CCN1Cc1cnco1 | 0.031 | 0.125 |
| 8.15 |  |  | Cn1nccc1CN1CCn2c(nc(C(=O)NCc3ccc(F)cc3)c(O)c2=O)C1(C)C | 0.031 | 0.125 |
| 8.30 |  |  | CC1(C)c2nc(C(=O)NCc3ccc(F)cc3)c(O)c(=O)n2CCN1CC(N)=O | 0.125 | 0.25 |
| 8.22 | 0.6 | 57 | CN1CCn2c(nc(C(=O)NCc3ccc(F)cc3)c(O)c2=O)C1(C)C | 0.125 | 0.25 |
| 8.52 |  |  | CC1(C)c2nc(C(=O)NCc3ccc(F)cc3)c(O)c(=O)n2CCN1Cc1cocn1 | 0.031 | 0.093 |
| 8.30 |  |  | CC1(C)c2nc(C(=O)NCc3ccc(F)cc3)c(O)c(=O)n2CCN1Cc1ccn[nH]1 | 0.062 | 0.25 |
| 7.68 |  |  | CN1CCN(C(=O)CN2CCn3c(nc(C(=O)NCc4ccc(F)cc4)c(O)c3=O)C2(C)C)CC1 | 0.062 | 0.125 |
| 8.22 |  |  | Cn1nncc1CN1CCn2c(nc(C(=O)NCc3ccc(F)cc3)c(O)c2=O)C1(C)C | 0.015 | 0.125 |
| 7.21 |  |  | CN(C)CCN1CCn2c(nc(C(=O)NCc3ccc(F)cc3)c(O)c2=O)C1(C)C | 1.25 | 1.25 |
| 8.22 |  |  | CC1(C)c2nc(C(=O)NCc3ccc(F)cc3)c(O)c(=O)n2CCN1Cc1cnn[nH]1 | 0.031 | 0.125 |
| 8.22 |  |  | CC1(C)c2nc(C(=O)NCc3ccc(F)cc3)c(O)c(=O)n2CCN1Cc1cnccn1 | 0.031 | 0.125 |
| 8.15 |  |  | CC1(C)c2nc(C(=O)NCc3ccc(F)cc3)c(O)c(=O)n2CCN1CC(=O)N1CCOCC1 | 0.062 | 0.25 |
| 8.15 |  |  | CC1(C)NS(=O)(=O)Cn2c1nc(C(=O)NCc1ccc(F)cc1)c(O)c2=O | 5 | > 10 |
| 8.10 |  |  | CC1(C)c2nc(C(=O)NCc3ccc(F)cc3)c(O)c(=O)n2CCN1CC(=O)O | 0.5 | 1 |
| 7.16 |  |  | CN(C)[C@@H]1CCCn2c1nc(C(=O)NCc1ccc(F)cc1)c(O)c2=O |  |  |
| 7.70 |  |  | CC1(C)NCCCn2c1nc(C(=O)NCc1ccc(F)cc1)c(O)c2=O | 0.5 | 0.25 |
| 8.30 |  |  | CC1(C)c2nc(C(=O)NCc3ccc(F)cc3)c(O)c(=O)n2CCN1Cc1ccccc1 | 0.125 | 0.25 |
| 8.10 |  |  | Cc1cnc(CN2CCn3c(nc(C(=O)NCc4ccc(F)cc4)c(O)c3=O)C2(C)C)o1 | 0.015 | 0.062 |
| 7.49 |  |  | CC1(C)NC(=O)n2c1nc(C(=O)NCc1ccc(F)cc1)c(O)c2=O | > 1 | > 1 |
| 8.22 |  |  | CN(C)C(=O)C(=O)N1CCn2c(nc(C(=O)NCc3ccc(F)cc3)c(O)c2=O)C1(C)C | 1 |  |
| 8.05 |  |  | CC1(C)c2nc(C(=O)NCc3ccc(F)cc3)c(O)c(=O)n2CCN1Cc1cscn1 | 0.015 | 0.125 |
|  |  |  | Cc1nnc(C(=O)NC(C)(C)c2nc(C(=O)NCc3ccc(F)cc3)c(O)c(=O)n2C)o1 [RALTEGRAVIR POTASSIUM] | 0.019 | 0.031 |
